Holding throughout (format): functional
Assay [1] concerns Clostridioides difficile. As to the kind of experiment: Antibacterial activity against Clostridium difficile ATCC 9689 by CLSI agar dilution method using 10^5 to 10^8 CFU/ml inoculum. The method in brief:
(§1)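 CLSI agar dilution in a glove box (10% H2, 5% CO2, 85% N2). A ~10^8 CFU/ml suspension was serially diluted 10-fold to 10^5–10^8 CFU/ml and 2 μl was spotted (10^2–10^5 CFU/spot). Runs were done at least in duplicate; the mode was reported, or the higher value when replicates split evenly.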

The test system of assay [2] is Clostridioides difficile. As to the kind of experiment: Antibacterial activity against Clostridium difficile ATCC 700057 by CLSI agar dilution method using 10^5 to 10^8 CFU/ml inoculum. The method in brief:
as §1

Assay [3] has as its system Clostridioides difficile. The assay is described as follows: Antibacterial activity against Clostridium difficile ATCC 700057 in presence of 33 mg/L of calcium ion by CLSI agar dilution method.
The test system of assay [4] is Clostridioides difficile. As to the kind of experiment: Antibacterial activity against Clostridium difficile ATCC 700057 in presence of 45 mg/L of calcium ion by CLSI agar dilution method.
The test system of assay [5] is Clostridioides difficile. The assay is described as follows: Antibacterial activity against Clostridium difficile ATCC 700057 in presence of 75 mg/L of calcium ion by CLSI agar dilution method.
Assay [6] relates to Clostridioides difficile. As to the kind of experiment: Antibacterial activity against Clostridium difficile ATCC 9689 in presence of 33 mg/L of calcium ion by CLSI agar dilution method.
Assay [7] has as its system Clostridioides difficile. The assay is described as follows: Antibacterial activity against Clostridium difficile ATCC 9689 in presence of 45 mg/L of calcium ion by CLSI agar dilution method.
Assay [8] has as its system Clostridioides difficile. The assay is described as follows: Antibacterial activity against Clostridium difficile ATCC 9689 in presence of 75 mg/L of calcium ion by CLSI agar dilution method.
Assay [9] concerns Clostridioides difficile. The assay is described as follows: Antibacterial activity against Clostridium difficile ATCC 700057 in presence of 21 mg/L of magnesium ion by CLSI agar dilution method.
The subject of assay [10] is Clostridioides difficile. The assay is described as follows: Antibacterial activity against Clostridium difficile ATCC 700057 in presence of 30 mg/L of magnesium ion by CLSI agar dilution method.
In assay [11] the test system is Clostridioides difficile. The assay is described as follows: Antibacterial activity against Clostridium difficile ATCC 700057 in presence of 57 mg/L of magnesium ion by CLSI agar dilution method.
Assay [12] concerns Clostridioides difficile. The assay is described as follows: Antibacterial activity against Clostridium difficile ATCC 9689 in presence of 21 mg/L of magnesium ion by CLSI agar dilution method.
Assay [13] has as its system Clostridioides difficile. The assay is described as follows: Antibacterial activity against Clostridium difficile ATCC 9689 in presence of 30 mg/L of magnesium ion by CLSI agar dilution method.
Assay [14] relates to Clostridioides difficile. As to the kind of experiment: Antibacterial activity against Clostridium difficile ATCC 9689 in presence of 57 mg/L of magnesium ion by CLSI agar dilution method.
Assay [15] deals with Clostridioides difficile. The assay is described as follows: Ratio of MIC for Clostridium difficile ATCC 700057 at pH 6.2 to MIC for Clostridium difficile ATCC 700057 at pH 7.9 by CLSI agar dilution method. In short, it runs like this: (§2)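 Agar dilution MICs were measured over anaerobic pH 6.2–8.0. Media were buffered with 100 mM NaH2PO4 (pH 7) or TAPS (pH 8) and set in ambient air above the target pH. After 3 h equilibration in the chamber (5% CO2), anaerobic pH was checked with a flat-bottomed probe. The pH 8.0 run was repeated, and ratios were taken between MICs at the two pH values.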

Assay [16] deals with Clostridioides difficile. The assay is described as follows: Ratio of MIC for Clostridium difficile ATCC 9689 at pH 6.2 to MIC for Clostridium difficile ATCC 9689 at pH 7.9 by CLSI agar dilution method. The method in brief: as §2
The subject of assay [17] is Clostridioides difficile. As to the kind of experiment: Ratio of MIC for Clostridium difficile ATCC 700057 at pH 7 to MIC for Clostridium difficile ATCC 700057 at pH 7.9 by CLSI agar dilution method. In short, it runs like this: as §2
In assay [18] the test system is Clostridioides difficile. The assay is described as follows: Ratio of MIC for Clostridium difficile ATCC 9689 at pH 7 to MIC for Clostridium difficile ATCC 9689 at pH 7.9 by CLSI agar dilution method. In short, it runs like this:
as §2

Assay [19] relates to Clostridioides difficile. As to the kind of experiment: Ratio of MIC for Clostridium difficile ATCC 700057 at pH 6 to MIC for Clostridium difficile ATCC 700057 at pH 7.5 by broth microdilution method. The method in brief:
(§3)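 Broth microdilution in brucella broth buffered at 10 or 100 mM with NaH2PO4·H2O (pH 7.0), MOPS (pH 8.0) or TAPS (pH 9.0), pH set in ambient air. Final anaerobic pH ranges were 6–7.6 (10 mM) and 6–8.1 (100 mM). Plates were equilibrated anaerobically for at least 3 h before inoculation. Data were pooled from three experiments, and ratios were taken between MICs at the two pH values.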

Assay [20] relates to Clostridioides difficile. The assay is described as follows: Ratio of MIC for Clostridium difficile ATCC 700057 at pH 6 to MIC for Clostridium difficile ATCC 700057 at pH 8.1 by broth microdilution method. The method in brief:
as §3

The test system of assay [21] is Clostridioides difficile. As to the kind of experiment: Ratio of MIC for Clostridium difficile ATCC 9689 at pH 6 to MIC for Clostridium difficile ATCC 9689 at pH 7.5 by broth microdilution method. In short, it runs like this: as §3
In assay [22] the test system is Clostridioides difficile. The assay is described as follows: Ratio of MIC for Clostridium difficile ATCC 9689 at pH 6 to MIC for Clostridium difficile ATCC 9689 at pH 8.1 by broth microdilution method. In short, it runs like this:
as §3

The structures appear in SMILES notation. Converted amounts (≈) assume the structure as drawn.

In the case of `CCc1c(Cl)c(O)c(Cl)c(O)c1C(=O)O[C@H]1[C@H](O)[C@H](OC)[C@H](OC/C2=C\C=C\C[C@H](O)/C(C)=C/[C@H](CC)[C@@H](O[C@@H]3OC(C)(C)[C@@H](OC(=O)C(C)C)[C@H](O)[C@@H]3O)/C(C)=C/C(C)=C/C[C@@H]([C@@H](C)O)OC2=O)O[C@@H]1C` [FIDAXOMICIN], the MIC in [1] worked out at 0.063 µg/mL (≈ 0.0595 µM); in [2] it was 0.125 µg/mL (≈ 0.118 µM); in assay [3] it was 0.125 µg/mL; in assay [4], 0.125 µg/mL; in assay [5] it was 0.125 µg/mL; in [6], 0.063 µg/mL. Besides, the MIC is 0.063 µg/mL in [7]; 0.063 µg/mL in [8]; 0.125 µg/mL in assay [9]; 0.125 µg/mL in assay [10]; 0.125 µg/mL in assay [11]; 0.063 µg/mL in assay [12]. Besides, the minimum inhibitory concentration (MIC) in assay [13] and in assay [14] was 0.063 µg/mL each time. In addition, the Ratio was 8 in [15]; 8 in assay [16]; 8 in assay [17]; 8 in assay [18]; 8 in assay [19]; 16 in assay [20]. Moreover, the Ratio in assay [21] is on record as 8; in [22], 16.

Consider `CN[C@H](CC(C)C)C(=O)N[C@H]1C(=O)N[C@@H](CC(N)=O)C(=O)N[C@H]2C(=O)N[C@H]3C(=O)N[C@H](C(=O)N[C@H](C(=O)O)c4cc(O)cc(O)c4-c4cc3ccc4O)[C@H](O)c3ccc(c(Cl)c3)Oc3cc2cc(c3O[C@@H]2O[C@H](CO)[C@@H](O)[C@H](O)[C@H]2O[C@H]2C[C@](C)(N)[C@H](O)[C@H](C)O2)Oc2ccc(cc2Cl)[C@H]1O` [VANCOMYCIN], for which the minimum inhibitory concentration (MIC) in assay [3], in assay [6], in [9] and in [12] was 1 µg/mL each time. For the same molecule, the Ratio is recorded as 8 in [19], 16 in [20], 8 in [21] and 16 in [22].

Values taken from ChEMBL document CHEMBL1255471, “Effects of inoculum, pH, and cations on the in vitro activity of fidaxomicin (OPT-80, PAR-101) against Clostridium difficile” (2010).
